Measurements reported in ChEMBL document CHEMBL1134286, “Novel erythromycin derivatives with aryl groups tethered to the C-6 position are potent protein synthesis inhibitors and active against multidrug-resistant respiratory pathogens” (J Med Chem, 2001).
≈ marks a conversion by molar mass, not a printed value.

What was measured:
Type in all cases: functional
[1] = Minimum inhibitory concentration against Haemophilus influenzae DILL Amp-R
Outline: (§1)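 MICs were determined by agar dilution following National Committee for Clinical Laboratory Standards recommendations. Values are in µg/mL.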

Staphylococcus aureus [2] = assay: Minimum inhibitory concentration against Staphylococcus aureus ATCC 6538PEry-S; details: ATCC 6538P; outline: as §1
Streptococcus pneumoniae [3] = assay: Minimum inhibitory concentration against Streptococcus pneumoniae 5649 efflux; outline: as §1
[4] = Minimum inhibitory concentration against Streptococcus pneumoniae 5737 MLSB; outline: as §1
[5] = Minimum inhibitory concentration against Streptococcus pyogenes PIU2548 efflux; outline: as §1
Staphylococcus aureus [6] = assay: Minimum inhibitory concentration against Staphylococcus aureus A 5177 MLSB-i; outline: as §1
[7] = Minimum inhibitory concentration against Streptococcus pyogenes 930MLSB; outline: as §1
Staphylococcus aureus [8] = assay: Minimum inhibitory concentration against Staphylococcus aureus A 5278 MLSB-c; outline: as §1
Streptococcus pneumoniae [9] = assay: Minimum inhibitory concentration against Streptococcus pneumoniae ATCC 6303 Ery-S; outline: as §1
[10] = Minimum inhibitory concentration against Streptococcus pyogenes EES 61 Ery-S; outline: as §1

CC[C@H]1OC(=O)[C@H](C)C(=O)[C@H](C)[C@@H](O[C@@H]2O[C@H](C)C[C@H](N(C)C)[C@H]2O)[C@](C)(OCCNCCCc2cnc3ccccc3c2)C[C@@H](C)C(=O)[C@H](C)[C@H]2NC(=O)O[C@@]21C
MIC [1]: 4 µg/mL (≈ 4.93 µM) | MIC (Staphylococcus aureus [2]): 0.2 µg/mL (≈ 0.247 µM) | MIC (Streptococcus pneumoniae [3]): 2 µg/mL (≈ 2.47 µM) | MIC [4]: 2 µg/mL (≈ 2.47 µM) | MIC [5]: 2 µg/mL (≈ 2.47 µM) | MIC (Staphylococcus aureus [6]): 0.39 µg/mL (≈ 0.481 µM) | MIC [7]: > 100 µg/mL | MIC (Staphylococcus aureus [8]): > 100 µg/mL | MIC (Streptococcus pneumoniae [9]): 0.03 µg/mL (≈ 0.037 µM) | MIC [10]: 0.03 µg/mL (≈ 0.037 µM)

CC[C@H]1OC(=O)[C@H](C)C(=O)[C@H](C)[C@@H](O[C@@H]2O[C@H](C)C[C@H](N(C)C)[C@H]2O)[C@](C)(OCCNCCCc2ccccc2)C[C@@H](C)C(=O)[C@H](C)[C@H]2NC(=O)O[C@@]21C
MIC [1]: 4 µg/mL (≈ 5.26 µM) | MIC (Staphylococcus aureus [2]): 0.2 µg/mL (≈ 0.263 µM) | MIC (Streptococcus pneumoniae [3]): 0.5 µg/mL (≈ 0.658 µM) | MIC [4]: 16 µg/mL (≈ 21.1 µM) | MIC [5]: 2 µg/mL (≈ 2.63 µM) | MIC (Staphylococcus aureus [6]): 0.2 µg/mL (≈ 0.263 µM) | MIC [7]: 64 µg/mL (≈ 84.2 µM) | MIC (Staphylococcus aureus [8]): > 100 µg/mL | MIC (Streptococcus pneumoniae [9]): 0.03 µg/mL (≈ 0.0395 µM) | MIC [10]: 0.03 µg/mL (≈ 0.0395 µM)

CC[C@H]1OC(=O)[C@H](C)C(=O)[C@H](C)[C@@H](O[C@@H]2O[C@H](C)C[C@H](N(C)C)[C@H]2O)[C@](C)(OCCNCc2ccccc2)C[C@@H](C)C(=O)[C@H](C)[C@@H](O)[C@]1(C)O
MIC [1]: 16 µg/mL (≈ 22.6 µM) | MIC (Staphylococcus aureus [2]): 3.1 µg/mL (≈ 4.39 µM) | MIC (Streptococcus pneumoniae [3]): 4 µg/mL (≈ 5.66 µM) | MIC [4]: > 64 µg/mL | MIC [5]: 4 µg/mL (≈ 5.66 µM) | MIC (Staphylococcus aureus [6]): 1.56 µg/mL (≈ 2.21 µM) | MIC [7]: > 64 µg/mL | MIC (Staphylococcus aureus [8]): > 100 µg/mL | MIC (Streptococcus pneumoniae [9]): 0.25 µg/mL (≈ 0.354 µM) | MIC [10]: 0.5 µg/mL (≈ 0.707 µM)

CC[C@H]1OC(=O)[C@H](C)C(=O)[C@H](C)[C@@H](O[C@@H]2O[C@H](C)C[C@H](N(C)C)[C@H]2O)[C@](C)(OC/C=C/c2cnc3ccccc3c2)C[C@@H](C)C(=O)[C@H](C)[C@H]2N(N)C(=O)O[C@]12C
MIC [1]: 2 µg/mL (≈ 2.56 µM) | MIC (Staphylococcus aureus [2]): 0.1 µg/mL (≈ 0.128 µM) | MIC (Streptococcus pneumoniae [3]): 0.25 µg/mL (≈ 0.32 µM) | MIC [4]: 64 µg/mL (≈ 82 µM) | MIC [5]: 0.5 µg/mL (≈ 0.64 µM) | MIC (Staphylococcus aureus [6]): 0.1 µg/mL (≈ 0.128 µM) | MIC [7]: 64 µg/mL (≈ 82 µM) | MIC (Staphylococcus aureus [8]): > 100 µg/mL | MIC (Streptococcus pneumoniae [9]): 0.015 µg/mL (≈ 0.0192 µM) | MIC [10]: 0.015 µg/mL (≈ 0.0192 µM)

CC[C@H]1OC(=O)[C@H](C)C(=O)[C@H](C)[C@@H](O[C@@H]2O[C@H](C)C[C@H](N(C)C)[C@H]2O)[C@](C)(OC/C=C/c2cnc3ccccc3c2)C[C@@H](C)C(=O)[C@H](C)[C@H]2N(OC)C(=O)O[C@]12C
MIC [1]: 8 µg/mL (≈ 10.1 µM) | MIC (Staphylococcus aureus [2]): 0.1 µg/mL (≈ 0.126 µM) | MIC (Streptococcus pneumoniae [3]): 0.5 µg/mL (≈ 0.628 µM) | MIC [4]: 64 µg/mL (≈ 80.4 µM) | MIC [5]: 0.5 µg/mL (≈ 0.628 µM) | MIC (Staphylococcus aureus [6]): 0.1 µg/mL (≈ 0.126 µM) | MIC [7]: 64 µg/mL (≈ 80.4 µM) | MIC (Staphylococcus aureus [8]): > 100 µg/mL | MIC (Streptococcus pneumoniae [9]): 0.06 µg/mL (≈ 0.0754 µM) | MIC [10]: 0.03 µg/mL (≈ 0.0377 µM)

CC[C@H]1OC(=O)[C@H](C)C(=O)[C@H](C)[C@@H](O[C@@H]2O[C@H](C)C[C@H](N(C)C)[C@H]2O)[C@](C)(OC/C=C/c2cnc3sccc3c2)C[C@@H](C)C(=O)[C@H](C)[C@H]2NC(=O)O[C@@]21C
MIC [1]: 2 µg/mL (≈ 2.59 µM) | MIC (Staphylococcus aureus [2]): 0.05 µg/mL (≈ 0.0648 µM) | MIC (Streptococcus pneumoniae [3]): 0.25 µg/mL (≈ 0.324 µM) | MIC [4]: 0.5 µg/mL (≈ 0.648 µM) | MIC [5]: 0.25 µg/mL (≈ 0.324 µM) | MIC (Staphylococcus aureus [6]): 0.05 µg/mL (≈ 0.0648 µM) | MIC [7]: 4 µg/mL (≈ 5.18 µM) | MIC (Staphylococcus aureus [8]): > 100 µg/mL | MIC (Streptococcus pneumoniae [9]): 0.004 µg/mL (≈ 0.00518 µM) | MIC [10]: 0.008 µg/mL (≈ 0.0104 µM)

CC[C@H]1OC(=O)[C@H](C)C(=O)[C@H](C)[C@@H](O[C@@H]2O[C@H](C)C[C@H](N(C)C)[C@H]2O)[C@](C)(OC/C=C/c2cnc3nccnc3c2)C[C@@H](C)C(=O)[C@H](C)[C@H]2NC(=O)O[C@@]21C
MIC [1]: 4 µg/mL (≈ 5.21 µM) | MIC (Staphylococcus aureus [2]): 0.2 µg/mL (≈ 0.26 µM) | MIC (Streptococcus pneumoniae [3]): 2 µg/mL (≈ 2.6 µM) | MIC [4]: 1 µg/mL (≈ 1.3 µM) | MIC [5]: 2 µg/mL (≈ 2.6 µM) | MIC (Staphylococcus aureus [6]): 0.2 µg/mL (≈ 0.26 µM) | MIC [7]: 4 µg/mL (≈ 5.21 µM) | MIC (Staphylococcus aureus [8]): > 100 µg/mL | MIC (Streptococcus pneumoniae [9]): 0.015 µg/mL (≈ 0.0195 µM) | MIC [10]: 0.015 µg/mL (≈ 0.0195 µM)

CC[C@H]1OC(=O)[C@H](C)C(=O)[C@H](C)[C@@H](O[C@@H]2O[C@H](C)C[C@H](N(C)C)[C@H]2O)[C@](C)(OC/C=C/c2cnc3ccccc3c2)C[C@@H](C)C(=O)[C@H](C)[C@H]2N(C)C(=O)O[C@]12C
MIC [1]: 4 µg/mL (≈ 5.13 µM) | MIC (Staphylococcus aureus [2]): 0.1 µg/mL (≈ 0.128 µM) | MIC (Streptococcus pneumoniae [3]): 0.25 µg/mL (≈ 0.321 µM) | MIC [4]: 1 µg/mL (≈ 1.28 µM) | MIC [5]: 0.25 µg/mL (≈ 0.321 µM) | MIC (Staphylococcus aureus [6]): 0.1 µg/mL (≈ 0.128 µM) | MIC [7]: 4 µg/mL (≈ 5.13 µM) | MIC (Staphylococcus aureus [8]): > 100 µg/mL | MIC (Streptococcus pneumoniae [9]): 0.03 µg/mL (≈ 0.0385 µM) | MIC [10]: 0.015 µg/mL (≈ 0.0192 µM)

CC[C@H]1OC(=O)[C@H](C)C(=O)[C@H](C)[C@@H](O[C@@H]2O[C@H](C)C[C@H](N(C)C)[C@H]2O)[C@](C)(OC/C=C/c2ccc3[nH]cnc3c2)C[C@@H](C)C(=O)[C@H](C)[C@H]2NC(=O)O[C@@]21C
MIC [1]: 4 µg/mL (≈ 5.3 µM) | MIC (Staphylococcus aureus [2]): 0.1 µg/mL (≈ 0.132 µM) | MIC (Streptococcus pneumoniae [3]): 4 µg/mL (≈ 5.3 µM) | MIC [4]: 8 µg/mL (≈ 10.6 µM) | MIC [5]: 2 µg/mL (≈ 2.65 µM) | MIC (Staphylococcus aureus [6]): 0.1 µg/mL (≈ 0.132 µM) | MIC [7]: 4 µg/mL (≈ 5.3 µM) | MIC (Staphylococcus aureus [8]): > 100 µg/mL | MIC (Streptococcus pneumoniae [9]): 0.03 µg/mL (≈ 0.0397 µM) | MIC [10]: 0.03 µg/mL (≈ 0.0397 µM)

CC[C@H]1OC(=O)[C@H](C)C(=O)[C@H](C)[C@@H](O[C@@H]2O[C@H](C)C[C@H](N(C)C)[C@H]2O)[C@](C)(OCCNCc2ccnc3ccccc23)C[C@@H](C)C(=O)[C@H](C)[C@@H](O)[C@]1(C)O
MIC [1]: 32 µg/mL (≈ 42.2 µM) | MIC (Staphylococcus aureus [2]): 3.1 µg/mL (≈ 4.09 µM) | MIC (Streptococcus pneumoniae [3]): 0.5 µg/mL (≈ 0.66 µM) | MIC [4]: > 128 µg/mL | MIC [5]: 4 µg/mL (≈ 5.28 µM) | MIC (Staphylococcus aureus [6]): 3.1 µg/mL (≈ 4.09 µM) | MIC [7]: > 128 µg/mL | MIC (Staphylococcus aureus [8]): > 100 µg/mL | MIC (Streptococcus pneumoniae [9]): 0.25 µg/mL (≈ 0.33 µM) | MIC [10]: 0.25 µg/mL (≈ 0.33 µM)
